Tests used:
[1] = Distribution in the bone after 15 min of intravenous administration; format: ADME, tissue-based, Bone element; conditions: 0.25 h
Method in brief: (§1)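 Swiss white mice (20-25 g) anesthetized with sodium pentobarbital (80 mg/kg ip), then given 0.1-0.2 mL (74 kBq) of radioiodinated compound or 201Tl+ by tail-vein injection. Four mice per time point were killed by cardiac puncture/exsanguination at 5, 15, 30 and 60 min (some also at 90 and 120 min). Organs were excised, washed, blotted and weighed, blood was sampled, and radioactivity was counted against injection standards. Values are percent injected dose/g.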

[2] = Distribution in the lung after 5 min of intravenous administration; format: ADME, tissue-based; method in brief: as §1
[3] = Distribution in the kidneys after 15 min of intravenous administration; format: ADME, tissue-based, Kidney; conditions: 0.25 h; method in brief: as §1
[4] = Distribution in the kidneys after 120 min of intravenous administration; format: ADME, tissue-based, Kidney; conditions: 2 h; method in brief: as §1
[5] = Distribution in the kidneys after 5 min of intravenous administration; format: ADME, tissue-based, Kidney; method in brief: as §1
[6] = Distribution in the lung after 120 min of intravenous administration; format: ADME, tissue-based; conditions: 2 h; method in brief: as §1
[7] = Distribution in the spleen after 5 min of intravenous administration; format: ADME, tissue-based; method in brief: as §1
[8] = Distribution in the blood after 15 min of intravenous administration; format: ADME, tissue-based; conditions: 0.25 h; method in brief: as §1
[9] = Distribution in the heart after 120 min of intravenous administration; format: ADME, tissue-based; conditions: 2 h; method in brief: as §1
[10] = Distribution in the muscle after 120 min of intravenous administration; format: ADME, tissue-based, Muscle tissue; conditions: 2 h; method in brief: as §1
[11] = Distribution in the muscle after 60 min of intravenous administration; format: ADME, tissue-based, Muscle tissue; conditions: 1 h; method in brief: as §1
[12] = Distribution in the heart after 60 min of intravenous administration; format: ADME, tissue-based; conditions: 1 h; method in brief: as §1
[13] = Distribution in the bone after 60 min of intravenous administration; format: ADME, tissue-based, Bone element; conditions: 1 h; method in brief: as §1
[14] = Distribution in the lung after 60 min of intravenous administration; format: ADME, tissue-based; conditions: 1 h; method in brief: as §1
[15] = Distribution in the liver after 60 min of intravenous administration; format: ADME, tissue-based; conditions: 1 h; method in brief: as §1
[16] = Distribution in the spleen after 90 min of intravenous administration; format: ADME, tissue-based; conditions: 1.5 h; method in brief: as §1
[17] = Distribution in the spleen after 15 min of intravenous administration; format: ADME, tissue-based; conditions: 0.25 h; method in brief: as §1
[18] = Distribution in the blood after 60 min of intravenous administration; format: ADME, tissue-based; conditions: 1 h; method in brief: as §1
[19] = Distribution in the liver after 5 min of intravenous administration; format: ADME, tissue-based; method in brief: as §1
[20] = Distribution in the bone after 5 min of intravenous administration; format: ADME, tissue-based, Bone element; method in brief: as §1
[21] = Distribution in the bone after 30 min of intravenous administration; format: ADME, tissue-based, Bone element; conditions: 0.5 h; method in brief: as §1
[22] = Distribution in the liver after 30 min of intravenous administration; format: ADME, tissue-based; conditions: 0.5 h; method in brief: as §1
[23] = Distribution in the spleen after 60 min of intravenous administration; format: ADME, tissue-based; conditions: 1 h; method in brief: as §1
[24] = Distribution in the blood after 90 min of intravenous administration; format: ADME, tissue-based; conditions: 1.5 h; method in brief: as §1
[25] = Distribution in the heart after 90 min of intravenous administration; format: ADME, tissue-based; conditions: 1.5 h; method in brief: as §1
[26] = Distribution in the heart after 5 min of intravenous administration; format: ADME, tissue-based; method in brief: as §1
[27] = Distribution in the kidneys after 60 min of intravenous administration; format: ADME, tissue-based, Kidney; conditions: 1 h; method in brief: as §1
[28] = Distribution in the kidneys after 90 min of intravenous administration; format: ADME, tissue-based, Kidney; conditions: 1.5 h; method in brief: as §1
[29] = Distribution in the blood after 30 min of intravenous administration; format: ADME, tissue-based; conditions: 0.5 h; method in brief: as §1
[30] = Distribution in the lung after 15 min of intravenous administration; format: ADME, tissue-based; conditions: 0.25 h; method in brief: as §1
[31] = Distribution in the blood after 120 min of intravenous administration; format: ADME, tissue-based; conditions: 2 h; method in brief: as §1
[32] = Distribution in the lung after 30 min of intravenous administration; format: ADME, tissue-based; conditions: 0.5 h; method in brief: as §1
[33] = Distribution in the spleen after 30 min of intravenous administration; format: ADME, tissue-based; conditions: 0.5 h; method in brief: as §1
[34] = Distribution in the muscle after 5 min of intravenous administration; format: ADME, tissue-based, Muscle tissue; method in brief: as §1
[35] = Distribution in the liver after 15 min of intravenous administration; format: ADME, tissue-based; conditions: 0.25 h; method in brief: as §1
[36] = Distribution in the muscle after 15 min of intravenous administration; format: ADME, tissue-based, Muscle tissue; conditions: 0.25 h; method in brief: as §1
[37] = Distribution in the bone after 90 min of intravenous administration; format: ADME, tissue-based, Bone element; conditions: 1.5 h; method in brief: as §1
[38] = Distribution in the lung after 90 min of intravenous administration; format: ADME, tissue-based; conditions: 1.5 h; method in brief: as §1
[39] = Distribution in the heart after 15 min of intravenous administration; format: ADME, tissue-based; conditions: 0.25 h; method in brief: as §1
[40] = Distribution in the spleen after 120 min of intravenous administration; format: ADME, tissue-based; conditions: 2 h; method in brief: as §1
[41] = Distribution in the blood after 5 min of intravenous administration; format: ADME, tissue-based; method in brief: as §1
[42] = Distribution in the heart after 30 min of intravenous administration; format: ADME, tissue-based; conditions: 0.5 h; method in brief: as §1
[43] = Distribution in the kidneys after 30 min of intravenous administration; format: ADME, tissue-based, Kidney; conditions: 0.5 h; method in brief: as §1
[44] = Distribution in the muscle after 90 min of intravenous administration; format: ADME, tissue-based, Muscle tissue; conditions: 1.5 h; method in brief: as §1
[45] = Distribution in the liver after 120 min of intravenous administration; format: ADME, tissue-based; conditions: 2 h; method in brief: as §1
[46] = Distribution in the liver after 90 min of intravenous administration; format: ADME, tissue-based; conditions: 1.5 h; method in brief: as §1
Mus musculus = assay: Distribution in the muscle after 30 min of intravenous administration; format: ADME, organism-based, Muscle tissue; conditions: in vivo, 0.5 h; method in brief: as §1
[47] = Distribution in the bone after 120 min of intravenous administration; format: ADME, tissue-based, Bone element; conditions: 2 h; method in brief: as §1

## C[N+]1(CCOc2cccc(I)c2)CCCCC1
[1]
  Distribution: 2%
[2]
  Distribution: 7.3%
[3]
  Distribution: 24%
[4]
  Distribution: 6%
[5]
  Distribution: 40.1%
[6]
  Distribution: 2.6%
[7]
  Distribution: 5%
[8]
  Distribution: 2.4%
[9]
  Distribution: 17.7%
[10]
  Distribution: 1.1%
[11]
  Distribution: 1%
[12]
  Distribution: 19.5%
[13]
  Distribution: 1.5%
[14]
  Distribution: 3.4%
[15]
  Distribution: 2.4%
[16]
  Distribution: 2.1%
[17]
  Distribution: 3.6%
[18]
  Distribution: 1.5%
[19]
  Distribution: 12.5%
[20]
  Distribution: 1.6%
[21]
  Distribution: 2%
[22]
  Distribution: 4.1%
[23]
  Distribution: 2.6%
[24]
  Distribution: 1.2%
[25]
  Distribution: 18.1%
[26]
  Distribution: 20%
[27]
  Distribution: 7.4%
[28]
  Distribution: 5.3%
[29]
  Distribution: 1.9%
[30]
  Distribution: 5.5%
[31]
  Distribution: 1.4%
[32]
  Distribution: 4.6%
[33]
  Distribution: 3.4%
[34]
  Distribution: 0.9%
[35]
  Distribution: 4.9%
[36]
  Distribution: 1%
[37]
  Distribution: 1.3%
[38]
  Distribution: 2.7%
[39]
  Distribution: 21.6%
[40]
  Distribution: 2.1%
[41]
  Distribution: 1.9%
[42]
  Distribution: 23.1%
[43]
  Distribution: 14.1%
[44]
  Distribution: 1%
[45]
  Distribution: 2%
[46]
  Distribution: 2.3%
Mus musculus
  Distribution: 1.1%
[47]
  Distribution: 1.3%

Source: ChEMBL document CHEMBL1123178, “Preparation and evaluation of radioiodinated (iodophenyl)cholines and their morpholinium and piperidinium analogues as myocardial perfusion imaging agents” (J Med Chem, 1986)
